# Bioassay records: PubChem BioAssay, several laboratories
# Sampled rows, rich in hits. Any-hit rate of the full collection: about 2.4%.
# MEX-5 binding – C. elegans MEX-5 TCR-2 RNA binding activity | Q9XUB2 | AID 1832 | activity score (negative = inhibition of binding), % at 10 µM | 0.38% of 300,000 active | MEX-5/FITC-TCR2 RNA binding, fluorescence polarization; stronger effect = lower value;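 active means inhibition past about -25% in most replicates, and total fluorescence under double the plate's negative control median, limit read from the data; inconclusive means replicates evenly split on the limit, or fluorescence at least double controls; inactive means too little inhibition in most replicates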;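 further: 0% = DMSO and -100% = 5 µM competing unlabeled TCR2 RNA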
# Runt-SMMHC FRET – Runt domain-CBFb-SMMHC interaction inhibition; Q01196+Q13951; Cerulean-Runt/Venus-CBFb-SMMHC FRET ratio 530/480, 1 h; inhibition, % at 20 µM; 0.74% of 220,000 active; AID 1434;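 active means mean inhibition across duplicate retests at 20 µM reaching about 50%, limit read from the data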;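 further: 0% = DMSO wells and 100% = wells with excess untagged CBFb-SMMHC; inhibitors lower the FRET ratio by blocking Runt binding to CBFb-SMMHC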
# EBV gp42 inh – EBV gp42 inhibition. inhibition, % (tested at 21.74 µM). Fluorescence polarization binding assay, mP read-out. 0.42% of 220,000 active. Q1HVG2; in the data active means inhibition above about 50%
# LANA-H2B inh – blocks KSHV LANA binding to histone H2A/H2B; 0.6% of 320,000 active; cell-free LANA-H2A/H2B peptide, fluorescence polarization; Q9QR71; inhibition, % (concentration not given with the values); AID 2629; in the data active means inhibition mostly above about 10%, no sharp cut-off; inactive means mostly below about 6.7%
# Runt-CBFb FRET – inhibitors of human RUNX1 Runt domain binding to CBFb; Q01196+Q13951; Cerulean-Runt/Venus-CBFb FRET ratio 530/480, 1 h; inhibition, % at 20 µM; 0.46% of 220,000 active; AID 1496;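 active means inhibition over about 50% at 20 µM in the single-dose screen, limit read from the data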;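 further: 0% = DMSO wells and 100% = excess unlabeled CBFb competitor control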
#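 Assay system: Cerulean-Runt domain / Medium: Tris 50 mM pH 7.5, KCl, K2SO4, 0.01% BSA / Timing: protein complex preformed 1 h, compound exposure 1 h, room temperature, dark / Measured by: FRET, excitation 422 nm, emission at 530 and 480 nm / Evaluation: loss of energy transfer signal / Control set: 5 µM unlabeled CBFb as full-inhibition high control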
# RanGTP-Impb inh – disruptors of Ran-importin-beta complex formation – biochemical, FRET, CFP-Ran, YFP-importin-beta, homogeneous, primary screen; cell-free CFP-Ran/YFP-importin-beta FRET ratio; inhibition, % (no concentration beside the values); 1.1% of 300,000 active; AID 2216;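 active means more than half of the replicate wells show a fall in the fluorescence ratio signal beyond about 16%, limit read from the data, passing the limit was not always enough; inconclusive means exactly half of the replicate wells pass the set limit; inactive means fewer than half of replicates pass the limit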;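 further: 0% = DMSO wells and 100% = Ran loaded with GDP instead of GTP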
# * marks the source's active call; other numbers are inactive results; i = inactive; ? = inconclusive; . = no result shown; + = active, no number.
SMILES,MEX-5 binding,Runt-SMMHC FRET,EBV gp42 inh,LANA-H2B inh,Runt-CBFb FRET,RanGTP-Impb inh
CC(=O)c1ccc(OCCCC(=O)OCC(=O)Nc2ccc3[nH]c(=O)[nH]c3c2)cc1,-2,.,.,-1,.,4
CCC(=O)Nc1nc2n(n1)C(c1ccc(OC)cc1)C=C(c1ccccc1)N2 (configuration not stated),-2,75,60*,3,-156,1
COC(=O)CCC(=O)NC1CC(C)(C)Cc2c1cnn2-c1ccccc1 (configuration not stated),5,.,.,4,.,-5
N=c1oc2cc(O)ccc2cc1C(=O)Nc1ccccn1,.,87*,77*,3,20,.
O=C(CSc1nc2ccccc2n1CCc1ccccc1)c1ccc(O)c(O)c1,.,2,72*,.,10,.
Nc1c(C(=O)NCc2ccc3c(c2)OCO3)c2nc3ccccc3nc2n1CCCN1CCOCC1,0,81*,-5,-2,22,61*
CN(c1ccccc1)S(=O)(=O)c1cccc(NC(=O)CCNC(=O)c2ccc(Cl)cc2)c1,.,.,.,165*,.,.
O=C(O)C(=O)/C(=C\c1ccc([N+](=O)[O-])cc1)c1ccc2ccccc2n1,-14,25,-7,3,15,9
CC1=CC(C)(C)NC(=S)N1c1cccc2cc(S(=O)(=O)O)ccc12,-7,6,2,0,32,3
O=C(O)COc1ccc(/C=N/NC(=O)c2ccc(-c3csc(Nc4ccc(Cl)cc4)n3)cc2)cc1,0,-103,92*,.,28,2
Oc1nc(Nc2ccccc2)sc1/C=C1\C=Nc2ccccc21,4,-3,-9,0,-8,21*
Cc1ncc(CO)c(/C=N/NC(=O)c2ccccc2Br)c1O,1,64*,10,4,20,10
O=C(Nc1ccnn1C1CCN(C(=O)c2cccc(C(F)(F)F)c2)CC1)C1CC1,-1,.,.,17*,.,-1
Cc1ccc(C2=C/C(=C/c3cccnc3)C(=O)O2)c(C)c1,-2,-2,-2,7,2,34*
COc1ccc(-n2c(=S)[nH]c3sc4c(c3c2=O)CCN(C)C4)cc1,1,39,-11,3,14,23*
Cc1ccc(-c2csc(NC(=O)CCCc3cccs3)n2)cc1,0,5,-5,-9,3,2
Cc1nn(-c2ccccc2)c2sc(C(=O)NNC(=O)COc3ccccc3)cc12,1,128,4,2,121*,1
CCOC(=O)CN1C(=O)N[C@@H](CCc2ccccc2)[C@H](C(C)=O)[C@H]1C,-1,.,.,1,.,1
COc1nc(C)cc(C)c1S(=O)(=O)c1ccccc1C,0,.,.,0,.,-3
O=C(NCc1ccco1)/C(=C/c1ccc(Br)cc1)NC(=O)c1ccco1,-1,.,.,0,.,23*
COC(=O)C1=CN(Cc2cccs2)C=C(C(=O)OC)C1c1cccc(Cl)c1,.,85*,10,8,37,7
CCN(CC)CCOC(=O)c1ccc(N/C=C(/C#N)c2nc(-c3ccc4c(c3)OCO4)cs2)cc1,3,-26,-83,-5,-1,4
C[C@@H](C(=O)NCc1ccccn1)[C@@H]1C[C@@]1(C)[C@@H](NC(=O)OCc1ccccc1)c1ccccc1,-1,0,-10,-1,-5,-4
Cc1cc(C)cc(N(CC(=O)NCc2ccccc2)C(=O)CCC(=O)Nc2ccccn2)c1,1,.,.,-1,.,?
COc1ccccc1CNC(=O)C(=O)NCC1OCCN1S(=O)(=O)c1ccc(Br)cc1 (configuration not stated),1,.,.,-4,.,5
SMILES,MEX-5 binding,Runt-SMMHC FRET,EBV gp42 inh,LANA-H2B inh,Runt-CBFb FRET,RanGTP-Impb inh
CC(=O)Nc1ccc(S(=O)(=O)NCC(=O)OCC(=O)NC(=O)c2cccn2C)cc1,0,-4,8,-6,-1,0
COc1ccc(/C=N/Nc2nc(=O)[nH]nc2C)cc1[N+](=O)[O-],-1,-8,1,6,2,-1
O=C(C1CC(=O)N(c2ccc(F)cc2)C1)N1CCOCC1 (configuration not stated),0,.,.,-2,.,3
O=C(O)c1ccc(Cl)c(S(=O)(=O)Nc2cccc(C(=O)Nc3cccc(C(F)(F)F)c3)c2)c1,-6,3,-16,70*,0,-1
CCCN1CCc2c(sc(NC(=O)c3ccc(S(=O)(=O)N(C)c4ccccc4)cc3)c2C(N)=O)C1,-14,.,.,1,.,?
Cn1c(C(=O)NC2CCCCC2)cc2c(=O)n3ccccc3nc21,1,.,.,2,.,3
CN1CCc2c(sc(NC(=O)c3ccc(S(=O)(=O)N4CCCCCC4)cc3)c2C(N)=O)C1,-18,.,.,-2,.,58*
Cn1c(=O)n(Cc2ccccc2F)c2ccccc21,1,-1,7,-2,2,40*
CN(C)Cc1c(O)ccc2c(-c3ccccc3)cc(=O)oc12,-2,-49,-5,7,-17,4
COc1ccc(CCNc2nc(-c3cccnc3)cs2)cc1OC,0,-2,138*,2,2,-3
COc1ccc(C(=O)NNC(=O)c2ccc(F)c(S(=O)(=O)N3CCOCC3)c2)cc1,.,.,.,6,.,.
COc1ccccc1N1C(=O)S/C(=C\c2ccc(C)s2)C1=O,-32*,.,.,2,.,-3
COc1ccccc1C(=O)C1CCCN(C(=O)CN2CCCCC2=O)C1 (configuration not stated),0,-2,9,0,-1,-4
CC1CN(C(=O)Cn2cc(S(=O)(=O)CC(=O)N(C)c3ccccc3)c3ccccc32)CC(C)O1 (configuration not stated),-2,.,.,-1,.,-1
CSc1ccccc1NC(=O)C(=O)c1c[nH]c2ccccc12,-2,-1,13,2,0,-4
COCCn1c(N)c(C(=O)Nc2sc3c(c2C(=O)OC)CCCC3)c2nc3ccccc3nc21,0,32,-7,-1,87*,1
CCOC(=O)c1cc2c(ccc3ccccc32)oc1=O,0,92*,-16,-4,85*,?
Cc1ccc(C2=NN(C(=O)CN3CCN(C4CCS(=O)(=O)C4)CC3)C(c3ccco3)C2)cc1 (configuration not stated),.,.,.,-4,.,.
CCCCNC(=O)C1CCN(C(=O)C2CCN(S(=O)(=O)c3ccc(C)cc3)CC2)CC1,2,.,.,13*,.,-1
CCCn1nc(C(=O)Oc2ccc3c(C)cc(=O)oc3c2)c2ccccc2c1=O,1,88*,-2,0,43,7
